Source: paper PMC5062748 (Drug development research, 2016)

Target: T1, HNE (Homo sapiens, UniProt P08246)
T1 sequence (P08246 30-247 limits assumed): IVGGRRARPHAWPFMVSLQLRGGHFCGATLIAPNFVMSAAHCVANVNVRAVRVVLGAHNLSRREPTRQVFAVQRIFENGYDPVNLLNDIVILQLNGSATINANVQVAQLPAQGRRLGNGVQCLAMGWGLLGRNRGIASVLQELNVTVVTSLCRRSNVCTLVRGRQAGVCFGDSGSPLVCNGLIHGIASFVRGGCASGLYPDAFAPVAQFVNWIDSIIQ
Assay: HNE inhibition assay
Assay type: biochemical
Conditions: not given
Method in brief: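 Human neutrophil elastase (20 mU/mL) in 200 mM Tris–HCl pH 7.5, 0.01% BSA, 0.05% Tween-20, with test compound at varied concentrations (DMSO final 1%, top 50 µM). Reaction started with 25 µM substrate. Fluorescence (ex 355/em 460 nm) read every 30 s for 10 min at 25 °C. IC50 from % inhibition vs log concentration (≥6 points). Mean ± SD of three independent experiments.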

| Structure (SMILES) | IC50 [µM] |
| --- | --- |
| CCOC(=O)c1cn(C(=O)c2ccc(Cl)cc2)c2ccccc12 [2e, Ethyl 1-(4-chlorobenzoyl)-1H-indole-3-carboxylate] | 3.8 ± 0.4 |
| CCOC(=O)c1cn(C(=O)c2ccc(F)cc2)c2ccccc12 [2g, Ethyl 1-(4-fluorobenzoyl)-1H-indole-3-carboxylate] | 12.2 ± 2.3 |
| Cc1ccc(C(=O)n2cc(C(=O)Nc3ccccc3)c3ccccc32)cc1 [5c, 1-(4-methylbenzoyl)-N-phenyl-1H-indole-3-carboxamide] | 45.3 ± 6.7 |
| CCOC(=O)c1cn(C(=O)c2cccc(C)c2)c2ccc(Br)cc12 [7a, Ethyl 5-bromo-1-(3-methylbenzoyl)-1H-indole-3-carboxylate] | 21.6 ± 3.3 |
| CCOC(=O)c1cn(C(=O)c2ccc(C)cc2)c2cc(Br)ccc12 [7c, Ethyl 6-bromo-1-(4-methylbenzoyl)-1H-indole-3-carboxylate] | 10.5 ± 1.7 |
| CCOC(=O)c1cn(C(=O)c2cccc(C)c2)c2ccc([N+](=O)[O-])cc12 [7d, Ethyl 1-(3-methylbenzoyl)-5-nitro-1H-indole-3-carboxylate] | 2.4 ± 0.4 |
| CCOC(=O)c1cn(C(=O)c2ccc(C)cc2)c2ccc([N+](=O)[O-])cc12 [7e, Ethyl 1-(4-methylbenzoyl)-5-nitro-1H-indole-3-carboxylate] | 13.2 ± 1.8 |

Same assay, conditions: highest tested concentration 50 µM

| Structure (SMILES) | HNE inhibitory activity (in words) |
| --- | --- |
| CCOC(=O)c1cn(-c2cccc(C)c2)c2ccccc12 [2a, Ethyl 1-(m-tolyl)-1H-indole-3-carboxylate] | lack of activity |
| CCOC(=O)c1cn(C(=O)c2cccc(C)c2)c2ccccc12 [2c, Ethyl 1-(3-methylbenzoyl)-1H-indole-3-carboxylate] | inactive |
| CCOC(=O)c1cn(C(=O)c2cccc(Cl)c2)c2ccccc12 [2f, Ethyl 1-(3-chlorobenzoyl)-1H-indole-3-carboxylate] | inactive |
| Cc1ccc(S(=O)(=O)n2cc(C(=O)Nc3ccccc3)c3ccccc32)cc1 [5f, N-phenyl-1-tosyl-1H-indole-3-carboxamide] | lack of activity |
| CCOC(=O)c1cn(C(=O)c2cccc(C)c2)c2cc(Br)ccc12 [7b, Ethyl 6-bromo-1-(3-methylbenzoyl)-1H-indole-3-carboxylate] | no activity |
| CCOC(=O)c1cn(C(=O)c2ccc(C)cc2)c2ccc(N)cc12 [compound 8, Ethyl 5-amino-1-(4-methylbenzoyl)-1H-indole-3-carboxylate] | no activity |
| CCOC(=O)c1cn(C(=O)c2ccc(C)cc2)c2ccc(NC(C)=O)cc12 [compound 9, Ethyl 5-acetamido-1-(4-methylbenzoyl)-1H-indole-3-carboxylate] | no activity |
